Test results reported in ChEMBL document CHEMBL5705905, “Pharmacological targeting of kinases MST1 and MST2 augments tissue repair and regeneration” (Sci Transl Med, 2016).
The source made the active and inactive calls. No cut-off for these calls is given here.

Experiments:
[1] = tested on: Mast/stem cell growth factor receptor Kit (Homo sapiens), P10721 [V559D]; test: Inhibition of KIT V559D mutant (unknown origin) assessed as remaining activity at 1 uM by Kinome scan method relative to control
[2] = biological target: Mast/stem cell growth factor receptor Kit (Homo sapiens) (UniProt P10721); test: Inhibition of KIT-autoinhibited (unknown origin) assessed as remaining activity at 1 uM by Kinome scan method relative to control
[3] = Cmax in male Sprague-Dawley rat at 5 mg/kg, iv measured for 24 hrs by LC-MS/MS analysis; format: ADME, organism-based; details: in vivo
Outline: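 Sprague-Dawley rats, single intravenous or oral dose. Parameters (half-life, AUC, bioavailability) reported in a supplementary table.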

[4] = biological target: Serine/threonine-protein kinase pim-3 (Homo sapiens) (UniProt Q86V86); test: Inhibition of PIM3 (unknown origin) assessed as remaining activity at 1 uM by Kinome scan method relative to control
Mus musculus [5] = test: Protection against CCl4-induced mouse assessed as low level in collagen deposition at 1 mg/kg, ip administration daily for 10 days by Sirius Red staining; format: functional, organism-based; details: Liver, time 10.0 day
[6] = Acute toxicity in wild-type mouse assessed as CK19-positive cells at 1 mg/kg,ip administrated daily for 2 months and after 2 weeks drug withdrawal by H and E staining based immunohistochemical analysis; format: organism-based; details: in vivo, 1460 h
Outline: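 Wild-type mice dosed 1 mg/kg i.p. daily for 2 months (vehicle 0.1% citric acid aqueous solution with 20% Kolliphor HS 15), or dosed and then withdrawn 2 weeks. Liver sections given H&E and IHC for CK19 and BrdU; positive cells counted, n = 3; means ± SD, Student's t test.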

Mus musculus [7] = test: Protection against APAP induced liver injury in mouse assessed as continual expansion of centrilobular necrotic lesions at 1 mg/kg, ip administered at 1.5 hrs by TUNEL staining; format: functional, organism-based
HepG2 = test: Induction of apoptosis in human HepG2 cells overexpressing MST2 assessed as early apoptosis cells at 3 uM by annexinV staining (Rvb =13.6 %); format: functional
[8] = biological target: Serine/threonine-protein kinase 24 (Homo sapiens, UniProt Q9Y6E0); test: Binding affinity to MST3 (unknown origin) assessed as dissociation constant
[9] = biological target: Calcium/calmodulin-dependent protein kinase type II subunit alpha (Homo sapiens) (UniProt Q9UQM7); test: Inhibition of CAMK2A (unknown origin) assessed as remaining activity at 1 uM by Kinome scan method relative to control
Outline: (§1)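 Active-site-dependent competition-binding profiling (KINOMEscan) at 1 μM against a 468-kinase panel; compound supplied from a 10 mM DMSO stock. Read-out is ctrl% = (test signal − positive control signal)/(negative control signal − positive control signal) × 100. DMSO is the negative control (100%) and a control compound the positive control (0%). Lower ctrl% means tighter binding.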

[10] = biological target: Serine/threonine-protein kinase SIK2 (Homo sapiens) (UniProt Q9H0K1); test: Inhibition of SIK2 (unknown origin) assessed as remaining activity at 1 uM by Kinome scan method relative to control
[11] = biological target: Serine/threonine-protein kinase MRCK gamma (Homo sapiens) (UniProt Q6DT37); test: Inhibition of DMPK2 (unknown origin) assessed as remaining activity at 1 uM by Kinome scan method relative to control
[12] = biological target: Activin receptor type-1-like (Homo sapiens) (UniProt P37023); test: Inhibition of ACVRL1 (unknown origin) assessed as remaining activity at 1 uM by Kinome scan method relative to control
Outline: (§2)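 Active-site-dependent competition-binding (KINOMEscan) panel of 468 kinases, test compound at 1 μM (from a 10 mM DMSO stock). Read-out is ctrl% = (test signal − positive control signal)/(negative control signal − positive control signal) × 100. DMSO is the negative control (100%) and a control compound is the positive control (0%). Lower ctrl% means tighter binding.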

[13] = biological target: Mitogen-activated protein kinase 1 (Homo sapiens) (UniProt P28482); test: Inhibition of ERK2 (unknown origin) assessed as remaining activity at 1 uM by Kinome scan method relative to control
[14] = biological target: Rho-associated protein kinase 2 (Homo sapiens) (UniProt O75116); test: Inhibition of ROCK2 (unknown origin) assessed as remaining activity at 1 uM by Kinome scan method relative to control
[15] = biological target: Serine/threonine-protein kinase WNK4 (Homo sapiens) (UniProt Q96J92); test: Inhibition of WNK4 (unknown origin) assessed as remaining activity at 1 uM by Kinome scan method relative to control
[16] = biological target: Tyrosine-protein kinase Mer (Homo sapiens) (UniProt Q12866); test: Inhibition of MERTK (unknown origin) assessed as remaining activity at 1 uM by Kinome scan method relative to control
[17] = biological target: Vascular endothelial growth factor receptor 2 (Homo sapiens) (UniProt P35968); test: Inhibition of VEGFR2 (unknown origin) assessed as remaining activity at 1 uM by Kinome scan method relative to control
[18] = biological target: Serine/threonine-protein kinase TAO3 (Homo sapiens, UniProt Q9H2K8); test: Inhibition of TAOK3 (unknown origin) in presence of ATP by enzymatic assay
[19] = biological target: Mitogen-activated protein kinase kinase kinase 12 (Homo sapiens) (UniProt Q12852); test: Inhibition of DLK (unknown origin) assessed as remaining activity at 1 uM by Kinome scan method relative to control
[20] = biological target: Phosphatidylinositol 4-phosphate 5-kinase type-1 gamma (Homo sapiens, UniProt O60331); test: Inhibition of PIP5K1C (unknown origin) in presence of ATP by enzymatic assay
Mus musculus [21] = test: Anti-colitis activity against DSS-induced mouse assessed as suppression in disease activity index at 1 mg/kg, ip administrated daily for over 1 to 21 days; format: functional, organism-based; details: time 1-21 day
Outline: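 Colitis was induced in wild-type mice with DSS on days 1–7, with vehicle or 1 mg/kg daily (n = 12 per group). Disease activity index (diarrhea, rectal bleeding) was scored daily over days 1–21. Student's t test at each time point.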

[22] = biological target: RAC-alpha serine/threonine-protein kinase (Homo sapiens) (UniProt P31749); test: Inhibition of AKT1 (unknown origin) assessed as remaining activity at 1 uM by Kinome scan method relative to control; outline: as §2
[23] = biological target: Serine/threonine-protein kinase Nek6 (Homo sapiens) (UniProt Q9HC98); test: Inhibition of NEK6 (unknown origin) assessed as remaining activity at 1 uM by Kinome scan method relative to control
[24] = biological target: Phosphatidylinositol 4,5-bisphosphate 3-kinase catalytic subunit delta isoform (Homo sapiens) (UniProt O00329); test: Inhibition of PIK3CD (unknown origin) assessed as remaining activity at 1 uM by Kinome scan method relative to control
[25] = biological target: Serine/threonine-protein kinase RIO1 (Homo sapiens) (UniProt Q9BRS2); test: Inhibition of RIOK1 (unknown origin) assessed as remaining activity at 1 uM by Kinome scan method relative to control
[26] = biological target: Casein kinase I isoform alpha (Homo sapiens) (UniProt P48729); test: Inhibition of CSNK1A1 (unknown origin) assessed as remaining activity at 1 uM by Kinome scan method relative to control; outline: as §1

Sequence of Serine/threonine-protein kinase MRCK gamma (Homo sapiens) (Q6DT37 whole entry): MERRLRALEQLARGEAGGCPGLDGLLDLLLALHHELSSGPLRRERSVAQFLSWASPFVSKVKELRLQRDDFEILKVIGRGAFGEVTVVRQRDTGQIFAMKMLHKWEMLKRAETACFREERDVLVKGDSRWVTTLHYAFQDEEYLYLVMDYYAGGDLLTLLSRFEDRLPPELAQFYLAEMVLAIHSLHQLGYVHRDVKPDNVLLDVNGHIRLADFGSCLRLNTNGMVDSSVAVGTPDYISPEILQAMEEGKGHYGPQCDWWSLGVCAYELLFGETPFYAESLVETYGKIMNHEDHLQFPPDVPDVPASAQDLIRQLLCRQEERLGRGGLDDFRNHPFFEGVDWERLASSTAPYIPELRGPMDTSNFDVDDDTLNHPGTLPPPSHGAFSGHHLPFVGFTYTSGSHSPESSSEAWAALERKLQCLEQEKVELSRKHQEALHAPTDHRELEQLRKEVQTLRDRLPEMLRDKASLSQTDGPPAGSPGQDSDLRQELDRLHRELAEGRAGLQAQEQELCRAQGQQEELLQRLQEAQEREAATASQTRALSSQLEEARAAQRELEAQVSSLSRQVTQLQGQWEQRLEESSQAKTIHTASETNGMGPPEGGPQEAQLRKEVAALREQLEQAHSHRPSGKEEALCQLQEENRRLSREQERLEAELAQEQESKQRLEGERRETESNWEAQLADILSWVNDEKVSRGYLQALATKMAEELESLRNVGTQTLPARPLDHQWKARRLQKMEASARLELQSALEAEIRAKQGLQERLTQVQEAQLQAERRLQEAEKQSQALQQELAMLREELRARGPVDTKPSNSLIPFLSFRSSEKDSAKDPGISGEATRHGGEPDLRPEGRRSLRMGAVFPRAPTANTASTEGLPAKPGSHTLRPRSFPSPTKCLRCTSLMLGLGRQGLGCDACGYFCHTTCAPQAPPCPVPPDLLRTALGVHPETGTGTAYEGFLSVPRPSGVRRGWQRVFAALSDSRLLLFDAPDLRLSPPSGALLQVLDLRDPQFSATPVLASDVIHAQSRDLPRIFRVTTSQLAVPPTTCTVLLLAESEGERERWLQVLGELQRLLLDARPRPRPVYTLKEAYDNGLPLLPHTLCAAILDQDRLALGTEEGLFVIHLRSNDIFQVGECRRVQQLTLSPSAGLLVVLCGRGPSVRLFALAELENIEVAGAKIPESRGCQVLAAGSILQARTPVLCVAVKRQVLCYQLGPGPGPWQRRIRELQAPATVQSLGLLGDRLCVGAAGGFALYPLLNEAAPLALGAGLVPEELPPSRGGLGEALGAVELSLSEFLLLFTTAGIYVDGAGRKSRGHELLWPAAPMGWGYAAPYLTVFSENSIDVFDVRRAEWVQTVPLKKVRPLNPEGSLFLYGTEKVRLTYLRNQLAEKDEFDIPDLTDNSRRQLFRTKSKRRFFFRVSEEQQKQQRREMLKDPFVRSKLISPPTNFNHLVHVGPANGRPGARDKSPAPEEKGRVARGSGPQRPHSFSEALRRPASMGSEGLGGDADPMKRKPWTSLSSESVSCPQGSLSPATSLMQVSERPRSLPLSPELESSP
Sequence of Serine/threonine-protein kinase SIK2 (Homo sapiens) (Q9H0K1 whole entry, looked up): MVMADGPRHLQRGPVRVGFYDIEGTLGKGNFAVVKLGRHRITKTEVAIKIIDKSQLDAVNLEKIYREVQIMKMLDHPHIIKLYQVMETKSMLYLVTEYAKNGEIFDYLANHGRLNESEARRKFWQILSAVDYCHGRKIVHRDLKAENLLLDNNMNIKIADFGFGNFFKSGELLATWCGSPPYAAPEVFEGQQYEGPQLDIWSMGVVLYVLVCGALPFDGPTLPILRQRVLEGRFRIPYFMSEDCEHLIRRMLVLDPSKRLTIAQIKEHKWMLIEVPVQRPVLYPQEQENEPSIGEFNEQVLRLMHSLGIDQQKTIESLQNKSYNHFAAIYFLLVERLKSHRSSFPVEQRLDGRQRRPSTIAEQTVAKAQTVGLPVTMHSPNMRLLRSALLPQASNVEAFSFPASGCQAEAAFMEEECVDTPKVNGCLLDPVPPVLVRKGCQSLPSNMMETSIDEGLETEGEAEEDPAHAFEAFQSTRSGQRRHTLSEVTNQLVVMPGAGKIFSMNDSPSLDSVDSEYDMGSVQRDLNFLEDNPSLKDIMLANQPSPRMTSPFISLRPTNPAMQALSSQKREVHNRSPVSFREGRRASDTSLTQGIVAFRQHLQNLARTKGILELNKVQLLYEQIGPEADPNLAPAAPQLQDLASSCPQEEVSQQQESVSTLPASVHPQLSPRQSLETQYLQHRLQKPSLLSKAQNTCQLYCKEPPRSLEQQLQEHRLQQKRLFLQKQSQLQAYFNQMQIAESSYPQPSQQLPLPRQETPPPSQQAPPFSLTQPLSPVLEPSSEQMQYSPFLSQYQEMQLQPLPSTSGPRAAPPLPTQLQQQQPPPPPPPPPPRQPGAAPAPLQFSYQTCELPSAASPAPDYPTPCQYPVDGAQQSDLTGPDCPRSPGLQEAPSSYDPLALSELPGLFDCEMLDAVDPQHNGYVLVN
Sequence of RAC-alpha serine/threonine-protein kinase (Homo sapiens) (P31749 whole entry): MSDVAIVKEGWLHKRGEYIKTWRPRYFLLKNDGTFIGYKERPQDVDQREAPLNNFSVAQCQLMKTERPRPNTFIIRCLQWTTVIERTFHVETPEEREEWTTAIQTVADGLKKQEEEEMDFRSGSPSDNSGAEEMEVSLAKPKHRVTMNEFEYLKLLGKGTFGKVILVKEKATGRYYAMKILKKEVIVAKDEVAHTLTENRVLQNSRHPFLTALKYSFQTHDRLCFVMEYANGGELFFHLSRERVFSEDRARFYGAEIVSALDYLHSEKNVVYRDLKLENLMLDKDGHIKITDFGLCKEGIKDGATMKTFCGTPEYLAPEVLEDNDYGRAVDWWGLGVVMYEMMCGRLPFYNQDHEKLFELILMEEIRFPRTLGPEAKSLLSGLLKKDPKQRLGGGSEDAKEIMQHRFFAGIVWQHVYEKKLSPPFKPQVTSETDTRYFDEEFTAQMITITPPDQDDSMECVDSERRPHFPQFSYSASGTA
Sequence of Serine/threonine-protein kinase TAO3 (Q9H2K8 whole entry): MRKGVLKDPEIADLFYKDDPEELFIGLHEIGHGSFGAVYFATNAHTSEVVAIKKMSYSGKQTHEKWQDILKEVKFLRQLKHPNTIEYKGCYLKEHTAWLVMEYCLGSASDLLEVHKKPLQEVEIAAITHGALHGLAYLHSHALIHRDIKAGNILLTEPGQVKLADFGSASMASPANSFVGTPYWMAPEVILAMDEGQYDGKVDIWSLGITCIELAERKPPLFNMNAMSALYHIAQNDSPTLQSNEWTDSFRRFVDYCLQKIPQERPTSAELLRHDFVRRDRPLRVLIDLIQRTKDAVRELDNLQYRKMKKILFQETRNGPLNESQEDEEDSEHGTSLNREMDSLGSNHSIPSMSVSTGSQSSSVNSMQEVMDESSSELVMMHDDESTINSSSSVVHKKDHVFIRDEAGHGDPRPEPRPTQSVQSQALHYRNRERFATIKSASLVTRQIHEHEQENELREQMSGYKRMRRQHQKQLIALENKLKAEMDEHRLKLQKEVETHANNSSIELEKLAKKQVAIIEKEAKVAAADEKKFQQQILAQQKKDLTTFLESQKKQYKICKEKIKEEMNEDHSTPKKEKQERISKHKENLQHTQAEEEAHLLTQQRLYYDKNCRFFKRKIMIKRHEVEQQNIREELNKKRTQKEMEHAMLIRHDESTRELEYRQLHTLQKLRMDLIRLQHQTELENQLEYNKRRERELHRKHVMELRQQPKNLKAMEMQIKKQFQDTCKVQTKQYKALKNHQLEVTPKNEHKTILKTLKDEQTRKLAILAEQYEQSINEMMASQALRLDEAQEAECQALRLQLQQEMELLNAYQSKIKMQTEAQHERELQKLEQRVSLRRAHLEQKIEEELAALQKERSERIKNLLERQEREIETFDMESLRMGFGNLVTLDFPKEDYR
Sequence of Mast/stem cell growth factor receptor Kit (Homo sapiens) (P10721 whole entry): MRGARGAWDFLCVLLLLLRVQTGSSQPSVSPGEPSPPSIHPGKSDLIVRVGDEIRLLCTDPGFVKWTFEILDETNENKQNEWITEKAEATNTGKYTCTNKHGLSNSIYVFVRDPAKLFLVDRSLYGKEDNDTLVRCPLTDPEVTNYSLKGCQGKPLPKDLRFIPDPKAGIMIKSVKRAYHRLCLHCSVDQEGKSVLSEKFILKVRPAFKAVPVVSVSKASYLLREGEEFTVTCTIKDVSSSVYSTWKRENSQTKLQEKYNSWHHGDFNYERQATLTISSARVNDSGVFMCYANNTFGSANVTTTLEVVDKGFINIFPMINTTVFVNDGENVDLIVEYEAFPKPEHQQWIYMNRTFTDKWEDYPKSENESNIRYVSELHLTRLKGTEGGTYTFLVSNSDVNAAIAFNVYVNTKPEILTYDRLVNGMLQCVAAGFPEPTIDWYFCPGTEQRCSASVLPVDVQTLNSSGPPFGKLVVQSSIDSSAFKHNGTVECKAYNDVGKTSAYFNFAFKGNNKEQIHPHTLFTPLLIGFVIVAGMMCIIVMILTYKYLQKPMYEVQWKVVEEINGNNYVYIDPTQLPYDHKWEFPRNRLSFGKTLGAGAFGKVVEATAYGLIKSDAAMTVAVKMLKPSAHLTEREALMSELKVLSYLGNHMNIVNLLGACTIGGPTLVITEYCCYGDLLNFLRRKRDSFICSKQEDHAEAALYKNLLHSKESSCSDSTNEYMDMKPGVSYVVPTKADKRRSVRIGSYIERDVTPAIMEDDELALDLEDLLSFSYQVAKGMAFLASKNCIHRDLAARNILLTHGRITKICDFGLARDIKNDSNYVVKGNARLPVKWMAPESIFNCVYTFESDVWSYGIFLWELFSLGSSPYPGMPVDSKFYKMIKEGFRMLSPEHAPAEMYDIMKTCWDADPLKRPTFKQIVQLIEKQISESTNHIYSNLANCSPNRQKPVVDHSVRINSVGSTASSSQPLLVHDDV
Sequence of Mast/stem cell growth factor receptor Kit (Homo sapiens), P10721 [V559D] (P10721 whole entry V559D): as the sequence (P10721 whole entry) above, with V559D counted along it

## CN1C(=O)c2sccc2N(C)c2nc(Nc3ccc(S(N)(=O)=O)cc3)ncc21
[1]
  Activity: 97%
[2]
  Activity: 100%
[3]
  Cmax: 1140 ng/mL
[4]
  Activity: 100%
Mus musculus [5]
  Activity: Active
[6]
  Activity: Non-Toxic
Mus musculus [7]
  Activity: Active
HepG2
  Activity: 5.12%
[8]
  Kd: 18 nM
[9]
  Activity: 77%
[10]
  Activity: 100%
[11]
  Activity: 100%
[12]
  Activity: 100%
[13]
  Activity: 100%
[14]
  Activity: 96%
[15]
  Activity: 95%
[16]
  Activity: 100%
[17]
  Activity: 100%
[18]
  IC50: 254 nM
[19]
  Activity: 85%
[20]
  IC50: 436 nM
Mus musculus [21]
  Activity: Active
[22]
  Activity: 100%
[23]
  Activity: 97%
[24]
  Activity: 47%
[25]
  Activity: 86%
[26]
  Activity: 88%
